The source of these data is ChEMBL document CHEMBL1153598, “Syntheses of low-hemolytic antimicrobial gratisin peptides” (Bioorg Med Chem Lett, 2009).

One data set concerns Priestia megaterium. Description: Antibiotic activity against Bacillus megaterium ATCC 19213 by microplate dilution assay. The data set is classed as functional. An outline of the steps:
(§1)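 Minimum inhibitory concentration determined by microplate dilution, inoculum 10⁶ organisms per ml. Strains tested: Bacillus subtilis NBRC 3513, Bacillus megaterium ATCC 19213, Staphylococcus epidermidis NBRC 12933, Staphylococcus aureus NBRC 12732, Pseudomonas aeruginosa NBRC 3080, Escherichia coli NBRC 12734. MIC reported in µg/mL.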

A further data set deals with Pseudomonas aeruginosa. Description: Antibiotic activity against Pseudomonas aeruginosa NBRC 3080 by microplate dilution assay. The data set is classed as functional. An outline of the steps:
as §1

Another data set relates to Escherichia coli. Nature of the data set: Antibiotic activity against Escherichia coli NBRC 12734 by microplate dilution assay. The data set is classed as functional. Put shortly:
as §1

In data set [1] the test system is Staphylococcus epidermidis. Nature of the data set: Antibiotic activity against Staphylococcus epidermidis NBRC 12933 by microplate dilution assay. The data set is classed as functional. An outline of the steps:
as §1

Data set [2] is described as follows: Cytotoxicity against human red blood cells assessed as hemolysis after 30 mins. The data set is classed as cell-based. Particulars: erythrocyte, 0.5 h.
The test system of a further data set is Bacillus subtilis. Description: Antibiotic activity against Bacillus subtilis NBRC 3513 by microplate dilution assay. The data set is classed as functional. Put shortly: as §1
A further data set deals with Staphylococcus aureus. Nature of the data set: Antibiotic activity against Staphylococcus aureus NBRC 12732 by microplate dilution assay. The data set is classed as functional. An outline of the steps:
as §1

The structures appear in SMILES notation. ≈ marks a conversion by molar mass, not a printed value.

In general, MIC refers to the lowest concentration found to suppress growth. A low value points to a more susceptible organism.

Consider `CCCC[C@H]1NC(=O)[C@@H]2CCCN2C(=O)[C@@H](Cc2ccccc2)NC(=O)[C@H](CC(C)C)NC(=O)[C@H](CCCN)NC(=O)[C@H](C(C)C)NC(=O)[C@@H](CCCC)NC(=O)[C@@H]2CCCN2C(=O)[C@@H](Cc2ccccc2)NC(=O)[C@H](CC(C)C)NC(=O)[C@H](CCCN)NC(=O)[C@H](C(C)C)NC1=O`, for which the MIC in the data set with Priestia megaterium was 6.25 mg/L (≈ 4.57 µM); with Pseudomonas aeruginosa, 50 mg/L (≈ 36.6 µM); with Escherichia coli, 100 mg/L (≈ 73.1 µM); in data set [1], 6.25 mg/L (≈ 4.57 µM); in the data set on Bacillus subtilis, 6.25 mg/L (≈ 4.57 µM); against Staphylococcus aureus it was 3.13 mg/L (≈ 2.29 µM). Further, in data set [2], the Activity entry was “Dose-dependent effect”.
As for `CC(C)C[C@@H]1NC(=O)[C@H](CCCN)NC(=O)[C@H](C(C)C)NC(=O)[C@@H](Cc2ccccc2)NC(=O)[C@@H]2CCCN2C(=O)[C@@H](Cc2ccccc2)NC(=O)[C@H](CC(C)C)NC(=O)[C@H](CCCN)NC(=O)[C@H](C(C)C)NC(=O)[C@@H](Cc2ccccc2)NC(=O)[C@@H]2CCCN2C(=O)[C@@H](Cc2ccccc2)NC1=O`, the MIC was 6.25 mg/L (≈ 4.35 µM) with Priestia megaterium; 100 mg/L (≈ 69.6 µM) in the data set on Pseudomonas aeruginosa; greater than 100 mg/L in the data set on Escherichia coli; 12.5 mg/L (≈ 8.71 µM) in data set [1]; 6.25 mg/L (≈ 4.35 µM) in the data set on Bacillus subtilis; 12.5 mg/L (≈ 8.71 µM) in the data set with Staphylococcus aureus. Also, in data set [2], the Activity entry is “Dose-dependent effect”.
Take `CC(C)C[C@@H]1NC(=O)[C@H](CCCN)NC(=O)[C@H](C(C)C)NC(=O)[C@@H](CC(C)C)NC(=O)[C@@H]2CCCN2C(=O)[C@@H](Cc2ccccc2)NC(=O)[C@H](CC(C)C)NC(=O)[C@H](CCCN)NC(=O)[C@H](C(C)C)NC(=O)[C@@H](CC(C)C)NC(=O)[C@@H]2CCCN2C(=O)[C@@H](Cc2ccccc2)NC1=O`: the MIC is 6.25 mg/L (≈ 4.57 µM) in the data set with Priestia megaterium; 100 mg/L (≈ 73.1 µM) against Pseudomonas aeruginosa; greater than 100 mg/L against Escherichia coli; 12.5 mg/L (≈ 9.14 µM) in data set [1]; 6.25 mg/L (≈ 4.57 µM) in the data set on Bacillus subtilis; 12.5 mg/L (≈ 9.14 µM) against Staphylococcus aureus. For the same compound, in data set [2], the Activity entry was “Dose-dependent effect”.
`CC(C)C[C@@H]1NC(=O)[C@H](CCCN)NC(=O)[C@H](C(C)C)NC(=O)[C@@H]([C@H](C)O)NC(=O)[C@@H]2CCCN2C(=O)[C@@H](Cc2ccccc2)NC(=O)[C@H](CC(C)C)NC(=O)[C@H](CCCN)NC(=O)[C@H](C(C)C)NC(=O)[C@@H]([C@H](C)O)NC(=O)[C@@H]2CCCN2C(=O)[C@@H](Cc2ccccc2)NC1=O` [listing 1 of 2 here]: in data set [2], the Activity entry is reported as “Dose-dependent effect”.
Take `CC(C)C[C@@H]1NC(=O)[C@H](CCCN)NC(=O)[C@H](C(C)C)NC(=O)[C@@H]([C@H](C)O)NC(=O)[C@@H]2CCCN2C(=O)[C@@H](Cc2ccccc2)NC(=O)[C@H](CC(C)C)NC(=O)[C@H](CCCN)NC(=O)[C@H](C(C)C)NC(=O)[C@@H]([C@H](C)O)NC(=O)[C@@H]2CCCN2C(=O)[C@@H](Cc2ccccc2)NC1=O` [listing 2 of 2 here]: the MIC was 100 mg/L (≈ 74.4 µM) with Priestia megaterium; greater than 100 mg/L in the data set with Pseudomonas aeruginosa; greater than 100 mg/L in the data set on Escherichia coli; 100 mg/L (≈ 74.4 µM) in data set [1]; 100 mg/L (≈ 74.4 µM) in the data set on Bacillus subtilis; 50 mg/L (≈ 37.2 µM) with Staphylococcus aureus.
As to `CC(C)C[C@@H]1NC(=O)[C@H](CCCN)NC(=O)[C@H](C(C)C)NC(=O)[C@@H](C(C)C)NC(=O)[C@@H]2CCCN2C(=O)[C@@H](Cc2ccccc2)NC(=O)[C@H](CC(C)C)NC(=O)[C@H](CCCN)NC(=O)[C@H](C(C)C)NC(=O)[C@@H](C(C)C)NC(=O)[C@@H]2CCCN2C(=O)[C@@H](Cc2ccccc2)NC1=O`, the MIC in the data set with Priestia megaterium was 6.25 mg/L (≈ 4.67 µM); in the data set on Pseudomonas aeruginosa it was greater than 100 mg/L; against Escherichia coli, greater than 100 mg/L; in data set [1], 12.5 mg/L (≈ 9.33 µM); with Bacillus subtilis it was 6.25 mg/L (≈ 4.67 µM); in the data set on Staphylococcus aureus it was 12.5 mg/L (≈ 9.33 µM). Besides, the Activity result in data set [2] is on record as “Dose-dependent effect”.
